Measured values taken from ChEMBL document CHEMBL4270544, “Design, synthesis and biological evaluation of a novel tubulin inhibitor 7a3 targeting the colchicine binding site” (Eur J Med Chem, 2018).
The source made the active and inactive calls. No cut-off for these calls is given here.

Key:
SK-OV-3 [1] = experiment: Antiproliferative activity against human SKOV3 cells after 72 hrs by CCK8 assay; type: functional, cell-based; conditions: SK-OV-3, 72 h
In short: (§1)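 CCK-8 proliferation assay with CA-4 as positive control. IC50 is the concentration giving 50% inhibition of proliferation. Mean ± SEM from three independent experiments.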

HeLa = experiment: Antiproliferative activity against human HeLa cells after 72 hrs by CCK8 assay; type: functional, cell-based; in short: as §1
A549 = experiment: Antiproliferative activity against human A549 cells after 72 hrs by CCK8 assay; type: functional, cell-based; conditions: A549, 72 h; in short: as §1
SK-OV-3 [2] = experiment: Cell cycle arrest in human SKOV3 cells assessed as accumulation at G0/G1 phase at 40 nM after 24 hrs by propidium iodide staining based flow cytometry (reference value: 67.79%); type: functional
In short: (§2)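 SK-OV-3 cells exposed to 40, 80 or 160 nM for 24 h, with untreated cells as control. Stained with PI and analysed by flow cytometry for phase distribution. Mean ± SEM of three independent experiments; t-test against control.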

SK-OV-3 [3] = experiment: Cell cycle arrest in human SKOV3 cells assessed as accumulation at S phase at 40 nM after 24 hrs by propidium iodide staining based flow cytometry (reference value: 18.09%); type: functional; in short: as §2
SK-OV-3 [4] = experiment: Cell cycle arrest in human SKOV3 cells assessed as accumulation at G2/M phase at 40 nM after 24 hrs by propidium iodide staining based flow cytometry (reference value: 24.99%); type: functional; in short: as §2
SK-OV-3 [5] = experiment: Cell cycle arrest in human SKOV3 cells assessed as accumulation at G0/G1 phase at 160 nM after 24 hrs by propidium iodide staining based flow cytometry (reference value: 67.79%); type: functional; in short: as §2
SK-OV-3 [6] = experiment: Cell cycle arrest in human SKOV3 cells assessed as accumulation at S phase at 160 nM after 24 hrs by propidium iodide staining based flow cytometry (reference value: 18.09%); type: functional; in short: as §2
SK-OV-3 [7] = experiment: Induction of apoptosis in human SKOV3 cells assessed as late apoptotic cells at 40 nM after 48 hrs by Annexin-V-FITC/propidium iodide staining based flow cytometry (reference value: 3.93%); type: functional
SK-OV-3 [8] = experiment: Induction of apoptosis in human SKOV3 cells assessed as live cells at 80 nM after 48 hrs by Annexin-V-FITC/propidium iodide staining based flow cytometry (reference value: 94.43%); type: functional
SK-OV-3 [9] = experiment: Induction of apoptosis in human SKOV3 cells assessed as early apoptotic cells at 80 nM after 48 hrs by Annexin-V-FITC/propidium iodide staining based flow cytometry (reference value: 0.97%); type: functional
SK-OV-3 [10] = experiment: Induction of apoptosis in human SKOV3 cells assessed as live cells at 160 nM after 48 hrs by Annexin-V-FITC/propidium iodide staining based flow cytometry (reference value: 94.43%); type: functional
SK-OV-3 [11] = experiment: Induction of apoptosis in human SKOV3 cells assessed as necrotic cells at 160 nM after 48 hrs by Annexin-V-FITC/propidium iodide staining based flow cytometry (reference value: 0.67%); type: functional
SK-OV-3 [12] = experiment: Antimigratory activity against human SKOV3 cells assessed as wound closure at 160 nM after 24 hrs by microscopy based scratch wound assay (reference value: 79.5 +/- 2.8%); type: functional
SK-OV-3 [13] = experiment: Antimigratory activity against human SKOV3 cells assessed as number of migrated cells at 50 nM after 24 hrs by crystal violet staining based transwell migration assay (reference value: 49.3 to 50.7); type: functional
SK-OV-3 [14] = experiment: Antimigratory activity against human SKOV3 cells assessed as number of migrated cells at 25 nM after 24 hrs by crystal violet staining based transwell migration assay (reference value: 49.3 to 50.7); type: functional
Bos taurus [15] = species: Bos taurus; experiment: Inhibition of bovine MAP-rich tubulin polymerization measured every 1 min for 30 mins
In short: (§3)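 Purified tubulin polymerization followed at 37 °C by absorbance at 340 nm, read every 1 min for 30 min. Test concentrations 2.5, 10 and 40 µM. CA-4 at 10 µM served as positive control and DMSO (1%, v/v) as vehicle. Polymerization is expressed relative to the vehicle group.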

Bos taurus [16] = species: Bos taurus; experiment: Inhibition of bovine MAP-rich tubulin polymerization at 2.5 uM measured every 1 min for 30 mins relative to control; in short: as §3
SK-OV-3 [17] = experiment: Inhibition of tubulin assembly in human SKOV3 cells assessed as disorganized microtubule polymerization at 10 to 1000 nM after 24 hrs by DAPI staining based immunofluorescence microscopic method; type: functional, cell-based
In short: (§4)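 SK-OV-3 cells exposed to DMSO or 10, 100 or 1000 nM for 24 h. Fixed in methanol, stained with FITC anti-β-tubulin antibody, counterstained with DAPI, and imaged by confocal microscopy.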

SK-OV-3 [18] = experiment: Inhibition of tubulin assembly in human SKOV3 cells assessed as abnormal mitotic spindle formation at 10 to 1000 nM after 24 hrs by DAPI staining based immunofluorescence microscopic method; type: functional, cell-based; in short: as §4
[19] = Tmax in C57 mouse at 50 mg/kg, ip administered as single dose by LC-MS/MS analysis; type: ADME, organism-based; conditions: in vivo
In short: (§5)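 Male C57 mice, one intraperitoneal dose. Blood drawn from submaxillary vein at 0, 5, 15, 30 min and 1, 2, 4, 8, 12, 24 h. Plasma measured by LC/MS/MS in MRM mode with CA-4 as internal standard. Calibration by weighted linear regression over 0.01–500 ng/mL. Parameters obtained by non-compartmental analysis.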

[20] = AUC (0 to infinity) in C57 mouse at 50 mg/kg, ip administered as single dose by LC-MS/MS analysis; type: ADME, organism-based; set-up: dose 50 mg/kg, time infinity, route intraperitoneal; conditions: in vivo; in short: as §5
Mus musculus [21] = experiment: Area under the first moment curve (0 to infinity) in C57 mouse at 50 mg/kg, ip administered as single dose by LC-MS/MS analysis; type: ADME, organism-based; conditions: in vivo; in short: as §5
[22] = Mean residence time in C57 mouse at 50 mg/kg, ip administered as single dose by LC-MS/MS analysis; type: ADME, organism-based; conditions: in vivo; in short: as §5
Mus musculus [23] = experiment: Toxicity in Balb/c mouse xenografted with human SKOV3 cells assessed as pathological changes in heart at 50 mg/kg, ip administered every two days for three times by hematoxylin and eosin staining based assay; type: organism-based; conditions: in vivo
In short: (§6)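 In SK-OV-3 xenografted Balb/c nude mice dosed 50 mg/kg intraperitoneally in 5% DMSO/olive oil every two days, three times, organs were collected and examined after H&E staining.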

Mus musculus [24] = experiment: Toxicity in Balb/c mouse xenografted with human SKOV3 cells assessed as pathological changes in lung at 50 mg/kg, ip administered every two days for three times by hematoxylin and eosin staining based assay; type: organism-based; conditions: in vivo; in short: as §6
Mus musculus [25] = experiment: Toxicity in Balb/c mouse xenografted with human SKOV3 cells assessed as pathological changes in kidney at 50 mg/kg, ip administered every two days for three times by hematoxylin and eosin staining based assay; type: organism-based; conditions: in vivo; in short: as §6
SK-OV-3 [26] = experiment: Cell cycle arrest in human SKOV3 cells assessed as accumulation at G2/M phase at 160 nM after 24 hrs by propidium iodide staining based flow cytometry (reference value: 14.12%)

Work on `CCOc1ccc(-c2cn(C)nc2-c2cc(OC)c(OC)c(OC)c2)cc1` yielded an IC50 (SK-OV-3 [1]) of 17 nM, an IC50 (HeLa) of 32.8 nM and an IC50 (A549) of 67 nM. For the same molecule, the Activity (SK-OV-3 [2]) was 54.42%, the Activity (SK-OV-3 [3]) was 20.99% and the Activity (SK-OV-3 [4]) was 24.6%. The Activity (SK-OV-3 [5]) was 8.05%, the Activity (SK-OV-3 [6]) was 26.16% and the Activity (SK-OV-3 [7]) was 6.65%. The Activity (SK-OV-3 [8]) was 73.56%, the Activity (SK-OV-3 [9]) was 5.05% and the Activity (SK-OV-3 [10]) was 41.9%. For the same molecule, the Activity (SK-OV-3 [11]) was 1.28%, the Activity (SK-OV-3 [12]) was 32.1% and the Activity (SK-OV-3 [13]) was 21.7. The Activity (SK-OV-3 [14]) was 27.3, the inhibition (Bos taurus [15]) was “Dose-dependent effect” and the inhibition (Bos taurus [16]) was 30.5%. The inhibition (SK-OV-3 [17]) was “Active”, the inhibition (SK-OV-3 [18]) was “Active” and the Tmax [19] was 15 min. It also gave an AUC(0-inf) [20] of 1170 ng·h/mL, an AUMC (Mus musculus [21]) of 1785 hr.hr.ng/ml and an MRT [22] of 90.6 min. The Activity (Mus musculus [23]) was “Non-Toxic”, the Activity (Mus musculus [24]) was “Non-Toxic” and the Activity (Mus musculus [25]) was “Non-Toxic”. The Activity (SK-OV-3 [26]) was 65.79%.
